Screens as filed in PubChem BioAssay.
CHT PAM: allosterically activates the human high affinity choline transporter; CHT-expressing cells, membrane potential dye, choline EC20; hits give high values; LV-AA mutant CHT in HEK293 cells; B-score at 10 µM; hit rate 0.49% among 310,000; AID 488977;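 active = initial fluorescence not abnormally high and integrated response B-score, plate-corrected, over 3 SD above library mean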
Target sequence (Q9GZV3 whole entry, looked up): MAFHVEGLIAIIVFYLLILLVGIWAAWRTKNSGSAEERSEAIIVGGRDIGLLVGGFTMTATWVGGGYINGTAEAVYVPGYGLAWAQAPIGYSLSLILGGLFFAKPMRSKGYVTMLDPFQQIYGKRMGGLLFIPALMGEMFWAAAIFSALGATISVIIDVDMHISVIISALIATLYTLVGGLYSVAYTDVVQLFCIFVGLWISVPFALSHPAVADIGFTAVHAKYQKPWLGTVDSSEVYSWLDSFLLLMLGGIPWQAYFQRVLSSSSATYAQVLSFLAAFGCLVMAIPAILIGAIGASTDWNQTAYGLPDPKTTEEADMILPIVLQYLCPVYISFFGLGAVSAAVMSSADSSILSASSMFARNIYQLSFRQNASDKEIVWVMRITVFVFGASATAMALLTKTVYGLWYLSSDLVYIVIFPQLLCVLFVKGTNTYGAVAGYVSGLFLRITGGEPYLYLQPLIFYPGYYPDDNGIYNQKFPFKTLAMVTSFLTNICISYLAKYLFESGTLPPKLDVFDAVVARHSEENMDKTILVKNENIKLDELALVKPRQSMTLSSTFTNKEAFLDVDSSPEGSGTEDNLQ
procasp3 activ: activators of human procaspase-3. P42574. recombinant procaspase-3 D3A, Ac-DEVD-pNA absorbance 405 nm. hit rate 0.11% among 330,000. AID 463141. activation, % at 8.5 µM;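 active = activation above the mean of all tested compounds plus 3 SD, cut at about 21% in these data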;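 also: 0% = DMSO alone and 100% = DMSO wells spiked with extra 5 µM PC-3 D3A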
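System: Procaspase-3 D3A mutant. Medium: Zinc-free 300 mM NaCl, 50 mM HEPES, 0.01% Triton X-100. Schedule: 1 h preincubation plus 2 h reaction at 25 °C. Measured by: 405 nm absorbance of p-nitroaniline, reads at 0 and 120 min. Read-out: percent activation relative to control range.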
proCasp7 act: activates human procaspase-7, counter-screen for procaspase-3 activators; P55210; recombinant procaspase-7, Ac-DEVD-pNA absorbance 405 nm; D23A/D198A/D206A triple mutant, cannot self-cleave; scale: DMSO 0, 5 µM enzyme 100; activation, % at 8.5 µM; hit rate 0.093% among 330,000;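 active = percent activation above the screen-wide mean plus 3 SD, cut at about 25% in these data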
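signal = Epi-absorbance of released pNA at 405 nm, two timepoints | assay system = Uncleavable procaspase-7 mutant enzyme | reagent = Ac-DEVD-pNA substrate, 400 µM as added | times = 1 h enzyme–compound preincubation and 2 h substrate reaction, both 25 °C | benchmarks = low DMSO alone, high DMSO plus 5 µM PC-7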
CHT block: inhibitors of human choline transporter CHT. hit rate 0.86% among 310,000. AID 488975. B-score at 10 µM. Q9GZV3. CHT-expressing cells, membrane potential dye, choline response; hits give low values;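 active = B-score over 3 SD under the library average, and starting fluorescence ratio not unusually high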;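 also: choline stimulus applied at its EC90 after an EC20 pre-addition; B-score computed on integrated fluorescence ratio after choline addition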
CHT activ conf: confirmation of human choline transporter (CHT) activators; hit rate 91% among 2,500; shares compounds with CHT PAM; CHT-expressing cells, membrane potential dye fluorescence (FDSS); % of choline EC20–EC90 response window; HEK293 expressing CHT LV-AA mutant; choline added at its EC20; activation, % at 10 µM;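 active = primary screen active, with duplicate mean activation above negative control mean plus 3 SD, cut at about 11% in these data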
HEK293 MP dye: CHT activator counter-screen hit in parental HEK293 cells; shares compounds with CHT PAM; membrane potential dye fluorescence (FDSS); measured after EC20 choline addition; ratio readout change at 10 µM, hits read low; hit rate 62% among 2,500;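 active = duplicate-averaged ratio beyond 3 SD from buffer wells, up or down, though filed actives are nearly all decreases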
* marks the source's active call; other numbers are inactive results; i = inactive; . = no result given. A selection: hits, their analogues and other compounds. The true share with any hit is near 1.3%.

SMILES	CHT PAM	procasp3 activ	proCasp7 act	CHT block	CHT activ conf	HEK293 MP dye
Cc1cc(OCC(=O)NC2CC(C)(C)NC(C)(C)C2)c2c(C)cc(=O)oc2c1	i	-5	4	i	66*	-45*
[O-][n+]1cccc2ncc3cscc3c21	i	9	7	i	.	.
CCOC(=O)C1CCN(c2cc3c(cc2NC(=O)c2cc(OC)ccc2Br)n(C)c(=O)n3C)CC1	i	-3	2	i	.	.
NCc1cc2c3c(c1)CCCN3CCC2	i	-4	2	i	13*	-100*
O=C(COC(=O)CNC(=O)C1CCCCC1)NCc1ccc(Cl)cc1	.	2	-1	.	.	.
CC1CCC2(CC1)NC(=O)N(CC(=O)NC1CCCCC1C)C2=O (stereo unspecified)	.	2	16	.	.	.
C=C1CCN(Cc2ccccc2)S(=O)(=O)c2ccccc21	9*	-9	-4	i	26*	i
COCC1CCCCN1C(=O)c1ccc(OC)c(OC2CCN(C(C)C)CC2)c1 (stereo unspecified)	i	-3	-7	i	.	.
CCN(CC)C(=O)Oc1ccc2oc(=O)cc(-c3cc4cccc(OC)c4o3)c2c1	i	19	9	i	.	.
CCCCN(Cc1ccco1)C(=O)C1CCCN(c2ncnc3c2nc2n3CCCCC2)C1 (stereo unspecified)	i	-9	-2	i	18*	i
Cc1ccccc1Nc1c(-c2cccnc2)nc2ccccn12	7.5*	0	4	i	50*	-51*
CCN(CC)S(=O)(=O)c1ccc(Cl)c(C(=O)Nc2nncs2)c1	i	1	8	i	.	.
Cc1cc(C)c(C(=O)Nn2c(C)nc3ccccc3c2=O)cc1C	i	9	11	i	.	.
CC(C)CC1NC(=O)N(CC(=O)Nc2cc(S(=O)(=O)N3CCOCC3)ccc2Cl)C1=O (stereo unspecified)	.	4	2	.	.	.
COc1cc(C(C(=O)NCc2ccccc2)N(C(=O)c2snc(C(N)=O)c2N)C2CCCC2)cc(OC)c1OC (stereo unspecified)	i	-7	8	i	.	.
c1ccc(-c2cn(-c3ccccc3)c3[n+]2CCS3)cc1	6.8*	-6	5	i	56*	-34*
Cn1c(=O)c(=O)n(C)c2cc(S(=O)(=O)N3CCCCC3)ccc21	i	6	17	i	.	.
c1ccc(CN2CCC(Nc3nc(-c4cccs4)nc4ccccc34)CC2)cc1	i	12	-7	i	23*	-48*
Cc1ccc2c(c1)N(CC(=O)NCCCN1C(C)CCCC1C)C(=O)c1cccnc1O2 (stereo unspecified)	i	7	3	i	.	.
Cc1ccccc1OCc1nnc(SCC(=O)O)n1-c1ccccc1	i	-1	5	i	.	.
COc1ccc(CCn2c(=N)c(C(=O)NC3CCCCC3)cc3c(=O)n4ccccc4nc32)cc1	i	-7	-9	i	43*	-48*
NS(=O)(=O)c1ccc(NNC(=O)c2ccccc2)cc1	i	-6	-15	i	.	.
O=C(COc1ccc(Cl)cc1)NCc1nnc(SCC(=O)Nc2ccccc2F)o1	i	4	2	i	.	.
Cc1cc(C)c(-n2c(O)c(C=NCCN3CCOCC3)c(=O)[nH]c2=O)c(C)c1	9.8*	2	-2	i	17*	i
CC(C)c1ccc(/C=C/C2=NNC(=O)CC2)cc1	i	3	-9	i	.	.
SMILES	CHT PAM	procasp3 activ	proCasp7 act	CHT block	CHT activ conf	HEK293 MP dye
COc1ccc(-c2c3c(=O)n(C)c(=O)n(C)c3cn2C2CCCCC2)cc1	6.8*	-5	-3	i	23*	i
CC(C)N1CCC(N2CCN(Cc3cc(F)ccc3-n3cccn3)CC2CCO)CC1 (stereo unspecified)	i	6	-5	i	73*	-55*
CCOc1cccc2sc(N(CCN(C)C)C(=O)c3ccc4ccccc4c3)nc12	9.5*	-5	7	i	25*	-78*
Cc1cccc2nc(-c3cccnc3)c(Nc3ccccc3)n12	12*	0	-1	i	28*	-29*
CC(=O)Oc1cccc(N2C(=O)c3cccc4c([N+](=O)[O-])ccc(c34)C2=O)c1	i	-9	-1	i	.	.
O=S(=O)(c1ccc(C2=CSC3=NCCN23)cc1)N1CCOCC1	6.3*	-9	-26	i	36*	-40*
CCC(C)(C)NC(=O)C(c1ccc(OC)cc1)N(C(=O)CCC(=O)Nc1cc(C)on1)c1ccccc1F (stereo unspecified)	i	1	11	i	.	.
COC(=O)c1ccccc1NC(=O)c1cc[n+](C)cc1	i	6	-2	i	60*	-55*
Clc1ccccc1-c1nn2c(-c3ccncc3)nnc2s1	i	-8	-1	i	.	.
O=C(/C=C/Nc1ccc(Cc2ccc(N/C=C/C(=O)C(F)(F)F)cc2)cc1)C(F)(F)F	i	-1	-4	i	.	.
CCN(CC)CCCN(C(=O)c1ccc(Br)cc1)c1nc(-c2ccc(OC)cc2)cs1	i	2	-10	i	.	.
C/C(N)=C(/C#N)C(=O)CSc1nc2scc(-c3ccccc3)c2c(=O)n1C	i	3	4	i	.	.
COCc1ccccc1C1=CC(=O)C[C@H](c2ccc(OC)cc2)C1	.	-2	7	.	.	.
CCN1CCN(c2ccc(S(=O)(=O)N3CCCCC3)cc2NC(=O)Cc2ccc(OC)cc2)CC1	i	4	4	i	39*	-36*
COC(=O)c1ccc(CSc2nc3ccccc3c(=O)n2-c2ccc(OC)c(OC)c2)o1	i	0	-7	i	.	.
Cc1sc2ncn3c(C)nnc3c2c1C	7*	3	5	i	59*	-58*
N#Cc1c(-c2ccncc2)c2c([nH]c1=O)-c1ccccc1OC2	i	-8	-1	i	.	.
CCN(CC)CCn1c(=N)n(CC(O)COc2cccc(C)c2)c2ccccc21 (stereo unspecified)	6.4*	2	-7	i	54*	i
CC(=O)c1c(C)nc2ccccc2c1N	8.6*	-5	2	i	56*	-44*
O=C(CN(C(=O)CNC(=O)c1ccco1)c1ccc(Cl)c(Cl)c1)NC1CCCCC1	6.9*	6	6	i	39*	i
CCC[n+]1c2ccccc2cc2ccccc21	i	-21	-20	i	76*	-71*
CCOc1ccccc1N1CCN(C(=O)c2c(Cl)cnn2C)CC1	i	7	1	i	.	.
COc1ccc(C(=O)c2c3ccccc3[n+]([O-])n2CCCN)cc1	i	-3	-1	i	.	.
O=C(NCCC1CCCCN1S(=O)(=O)c1ccccc1)C(=O)NCc1ccncc1 (stereo unspecified)	i	5	-9	i	.	.
Cc1noc(C)c1S(=O)(=O)Nc1ccc2c(c1)CC(=O)N([C@H](C)CO)C[C@H](C)[C@H](CN(C)S(=O)(=O)c1ccc(F)cc1)O2	.	8	-2	.	.	.
